Experimental data as given in ChEMBL document CHEMBL5058577, “EUbOPEN Chemogenomics Library 2 (Multiplex)” (2022).

Tested on: U2OS
Test: Multiplex assay against U2OS
Format: toxicity, cell-based
Details: human
Outline: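 Imaging took place on a CQ1 microscope at 37°C and 5% CO2 once compound had been added to live cells stained at seeding with Hoechst33342, BioTracker Green Microtubule Cytoskeleton Dye, MitoTracker Red and Annexin V Alexa Fluor 680. CellPathfinder machine-learning gating classed cells as Hoechst high-intensity objects or normal cells, classed normal cells as having healthy, pyknosed or fragmented nuclei, and classed pyknosed cells as mitotic or apoptotic. Tubulin, mitochondrial-mass and membrane-permeability phenotypes are per cents of the healthy-nucleus cells.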

[1] = 12 h, 1 µM, compound concentration 1 uM, replicate 1
[2] = 12 h, 1 µM, compound concentration 1 uM, replicate 2
[3] = 12 h, 10 µM, compound concentration 10 uM, replicate 1
[4] = 12 h, 10 µM, compound concentration 10 uM, replicate 2
[5] = 24 h, 1 µM, compound concentration 1 uM, replicate 1
[6] = 24 h, 1 µM, compound concentration 1 uM, replicate 2
[7] = 24 h, 10 µM, compound concentration 10 uM, replicate 1
[8] = 24 h, 10 µM, compound concentration 10 uM, replicate 2
[9] = 48 h, 1 µM, compound concentration 1 uM, replicate 1
[10] = 48 h, 1 µM, compound concentration 1 uM, replicate 2
[11] = 48 h, 10 µM, compound concentration 10 uM, replicate 1
[12] = 48 h, 10 µM, compound concentration 10 uM, replicate 2

CC(/C=C1\SC(=S)N(CCCC(=O)Nc2ccc(C(=O)O)c(O)c2)C1=O)=C\c1ccccc1
Population Apoptotic (%) [1]: 94% | Population Fragmented Nuclei (%) [1]: 26% | Population Healthy Nuclei (%) [1]: 64% | Population Hoechst High Intensity Objects (%) [1]: 3% | Population Membrane Permeable-Phenotype (%) [1]: 4% | Population Mitochondria Different-Phenotype (%) [1]: 1% | Population Mitotic Cells (%) [1]: 5% | Population Normal (%) [1]: 96% | Population Pyknosed Nuclei (%) [1]: 8% | Population Tubulin-Different-Phenotype (%) [1]: 3% | Total Cell Count [1]: 205 | Population Apoptotic (%) [2]: 100% | Population Fragmented Nuclei (%) [2]: 12% | Population Healthy Nuclei (%) [2]: 80% | Population Hoechst High Intensity Objects (%) [2]: 4% | Population Membrane Permeable-Phenotype (%) [2]: 3% | Population Mitochondria Different-Phenotype (%) [2]: 2% | Population Mitotic Cells (%) [2]: 0% | Population Normal (%) [2]: 95% | Population Pyknosed Nuclei (%) [2]: 7% | Population Tubulin-Different-Phenotype (%) [2]: 0% | Total Cell Count [2]: 133 | Population Apoptotic (%) [3]: 91% | Population Fragmented Nuclei (%) [3]: 28% | Population Healthy Nuclei (%) [3]: 61% | Population Hoechst High Intensity Objects (%) [3]: 3% | Population Membrane Permeable-Phenotype (%) [3]: 12% | Population Mitochondria Different-Phenotype (%) [3]: 2% | Population Mitotic Cells (%) [3]: 8% | Population Normal (%) [3]: 96% | Population Pyknosed Nuclei (%) [3]: 9% | Population Tubulin-Different-Phenotype (%) [3]: 4% | Total Cell Count [3]: 241 | Population Apoptotic (%) [4]: 72% | Population Fragmented Nuclei (%) [4]: 16% | Population Healthy Nuclei (%) [4]: 72% | Population Hoechst High Intensity Objects (%) [4]: 0% | Population Membrane Permeable-Phenotype (%) [4]: 4% | Population Mitochondria Different-Phenotype (%) [4]: 1% | Population Mitotic Cells (%) [4]: 27% | Population Normal (%) [4]: 100% | Population Pyknosed Nuclei (%) [4]: 10% | Population Tubulin-Different-Phenotype (%) [4]: 5% | Total Cell Count [4]: 101 | Population Apoptotic (%) [5]: 83% | Population Fragmented Nuclei (%) [5]: 25% | Population Healthy Nuclei (%) [5]: 64% | Population Hoechst High Intensity Objects (%) [5]: 3% | Population Membrane Permeable-Phenotype (%) [5]: 4% | Population Mitochondria Different-Phenotype (%) [5]: 1% | Population Mitotic Cells (%) [5]: 16% | Population Normal (%) [5]: 96% | Population Pyknosed Nuclei (%) [5]: 10% | Population Tubulin-Different-Phenotype (%) [5]: 1% | Total Cell Count [5]: 247 | Population Apoptotic (%) [6]: 94% | Population Fragmented Nuclei (%) [6]: 9% | Population Healthy Nuclei (%) [6]: 79% | Population Hoechst High Intensity Objects (%) [6]: 1% | Population Membrane Permeable-Phenotype (%) [6]: 10% | Population Mitotic Cells (%) [6]: 5% | Population Normal (%) [6]: 98% | Total Cell Count [6]: 177 | Population Apoptotic (%) [7]: 88% | Population Fragmented Nuclei (%) [7]: 26% | Population Healthy Nuclei (%) [7]: 64% | Population Hoechst High Intensity Objects (%) [7]: 2% | Population Membrane Permeable-Phenotype (%) [7]: 7% | Population Mitochondria Different-Phenotype (%) [7]: 3% | Population Mitotic Cells (%) [7]: 11% | Population Normal (%) [7]: 97% | Population Pyknosed Nuclei (%) [7]: 8% | Population Tubulin-Different-Phenotype (%) [7]: 3% | Total Cell Count [7]: 298 | Population Apoptotic (%) [8]: 53% | Population Fragmented Nuclei (%) [8]: 16% | Population Healthy Nuclei (%) [8]: 72% | Population Hoechst High Intensity Objects (%) [8]: 0% | Population Mitochondria Different-Phenotype (%) [8]: 6% | Population Mitotic Cells (%) [8]: 46% | Population Normal (%) [8]: 100% | Population Pyknosed Nuclei (%) [8]: 11% | Population Tubulin-Different-Phenotype (%) [8]: 6% | Total Cell Count [8]: 111 | Population Apoptotic (%) [9]: 93% | Population Fragmented Nuclei (%) [9]: 16% | Population Healthy Nuclei (%) [9]: 74% | Population Hoechst High Intensity Objects (%) [9]: 2% | Population Membrane Permeable-Phenotype (%) [9]: 5% | Population Mitochondria Different-Phenotype (%) [9]: 1% | Population Mitotic Cells (%) [9]: 6% | Population Normal (%) [9]: 97% | Population Pyknosed Nuclei (%) [9]: 8% | Population Tubulin-Different-Phenotype (%) [9]: 1% | Total Cell Count [9]: 368 | Population Apoptotic (%) [10]: 78% | Population Fragmented Nuclei (%) [10]: 11% | Population Healthy Nuclei (%) [10]: 79% | Population Hoechst High Intensity Objects (%) [10]: 3% | Population Membrane Permeable-Phenotype (%) [10]: 4% | Population Mitochondria Different-Phenotype (%) [10]: 3% | Population Mitotic Cells (%) [10]: 21% | Population Normal (%) [10]: 96% | Population Pyknosed Nuclei (%) [10]: 9% | Population Tubulin-Different-Phenotype (%) [10]: 2% | Total Cell Count [10]: 253 | Population Apoptotic (%) [11]: 97% | Population Fragmented Nuclei (%) [11]: 19% | Population Healthy Nuclei (%) [11]: 68% | Population Hoechst High Intensity Objects (%) [11]: 2% | Population Membrane Permeable-Phenotype (%) [11]: 6% | Population Mitochondria Different-Phenotype (%) [11]: 2% | Population Mitotic Cells (%) [11]: 2% | Population Normal (%) [11]: 97% | Population Pyknosed Nuclei (%) [11]: 12% | Population Tubulin-Different-Phenotype (%) [11]: 4% | Total Cell Count [11]: 396 | Population Apoptotic (%) [12]: 82% | Population Fragmented Nuclei (%) [12]: 16% | Population Healthy Nuclei (%) [12]: 73% | Population Hoechst High Intensity Objects (%) [12]: 1% | Population Membrane Permeable-Phenotype (%) [12]: 4% | Population Mitochondria Different-Phenotype (%) [12]: 1% | Population Mitotic Cells (%) [12]: 17% | Population Normal (%) [12]: 98% | Population Pyknosed Nuclei (%) [12]: 10% | Population Tubulin-Different-Phenotype (%) [12]: 0% | Total Cell Count [12]: 170
